Assay results taken from ChEMBL document CHEMBL1165965, “Synthesis and structure-activity relationships of 1,2,3,4-tetrahydropyrido[2,3-b]pyrazines as potent and selective inhibitors of the anaplastic lymphoma kinase” (Bioorg Med Chem, 2010).

Columns and labels:
[1] = target: T1, Hormonally up-regulated neu tumor-associated kinase (Homo sapiens) (UniProt P57058); assay: Inhibition of HUNK at 1 uM
T1 sequence (whole entry): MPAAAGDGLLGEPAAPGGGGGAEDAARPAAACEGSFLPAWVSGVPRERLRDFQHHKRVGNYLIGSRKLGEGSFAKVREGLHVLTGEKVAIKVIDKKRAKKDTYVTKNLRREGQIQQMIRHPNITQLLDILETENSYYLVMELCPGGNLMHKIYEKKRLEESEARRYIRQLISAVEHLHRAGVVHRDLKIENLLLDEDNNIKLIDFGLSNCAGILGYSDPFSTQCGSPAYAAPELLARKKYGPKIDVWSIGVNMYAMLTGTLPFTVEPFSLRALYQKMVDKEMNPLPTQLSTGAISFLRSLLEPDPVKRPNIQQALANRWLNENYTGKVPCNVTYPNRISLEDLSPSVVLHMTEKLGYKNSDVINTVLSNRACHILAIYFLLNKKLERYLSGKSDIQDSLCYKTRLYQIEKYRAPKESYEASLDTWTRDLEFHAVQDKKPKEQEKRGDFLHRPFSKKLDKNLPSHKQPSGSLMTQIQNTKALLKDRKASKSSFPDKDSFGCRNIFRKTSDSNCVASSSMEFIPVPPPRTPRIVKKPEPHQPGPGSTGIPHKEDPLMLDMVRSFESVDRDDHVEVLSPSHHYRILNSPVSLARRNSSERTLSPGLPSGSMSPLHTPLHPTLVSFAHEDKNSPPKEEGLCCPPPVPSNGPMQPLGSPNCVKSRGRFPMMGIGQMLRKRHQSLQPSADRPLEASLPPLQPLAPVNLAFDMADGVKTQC

[2] = target: T2, Inhibitor of nuclear factor kappa-B kinase subunit epsilon (Homo sapiens) (UniProt Q14164); assay: Inhibition of IKK-epsilon at 1 uM
T2 sequence (whole entry): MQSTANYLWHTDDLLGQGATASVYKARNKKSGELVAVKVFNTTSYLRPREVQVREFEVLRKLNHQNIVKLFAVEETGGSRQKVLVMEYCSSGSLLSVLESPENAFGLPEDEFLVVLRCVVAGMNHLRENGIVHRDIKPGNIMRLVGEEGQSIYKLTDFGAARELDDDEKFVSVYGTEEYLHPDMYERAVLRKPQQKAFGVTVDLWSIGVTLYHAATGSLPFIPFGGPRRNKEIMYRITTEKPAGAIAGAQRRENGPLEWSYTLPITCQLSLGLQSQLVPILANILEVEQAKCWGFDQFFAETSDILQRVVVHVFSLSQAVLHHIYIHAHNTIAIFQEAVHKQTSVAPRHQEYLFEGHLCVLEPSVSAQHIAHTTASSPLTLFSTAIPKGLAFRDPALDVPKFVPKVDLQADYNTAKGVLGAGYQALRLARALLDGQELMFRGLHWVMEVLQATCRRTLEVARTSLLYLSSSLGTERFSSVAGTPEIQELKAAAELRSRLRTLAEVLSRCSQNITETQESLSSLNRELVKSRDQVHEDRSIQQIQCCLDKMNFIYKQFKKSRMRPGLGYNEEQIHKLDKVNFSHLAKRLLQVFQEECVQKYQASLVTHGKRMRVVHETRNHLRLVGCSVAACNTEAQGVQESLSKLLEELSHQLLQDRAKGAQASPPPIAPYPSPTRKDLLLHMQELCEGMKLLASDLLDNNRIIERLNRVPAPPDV

[3] = target: T3, Mitogen-activated protein kinase kinase kinase kinase 2 (Homo sapiens) (UniProt Q12851); assay: Inhibition of MAP4K2 at 1 uM
T3 sequence (whole entry): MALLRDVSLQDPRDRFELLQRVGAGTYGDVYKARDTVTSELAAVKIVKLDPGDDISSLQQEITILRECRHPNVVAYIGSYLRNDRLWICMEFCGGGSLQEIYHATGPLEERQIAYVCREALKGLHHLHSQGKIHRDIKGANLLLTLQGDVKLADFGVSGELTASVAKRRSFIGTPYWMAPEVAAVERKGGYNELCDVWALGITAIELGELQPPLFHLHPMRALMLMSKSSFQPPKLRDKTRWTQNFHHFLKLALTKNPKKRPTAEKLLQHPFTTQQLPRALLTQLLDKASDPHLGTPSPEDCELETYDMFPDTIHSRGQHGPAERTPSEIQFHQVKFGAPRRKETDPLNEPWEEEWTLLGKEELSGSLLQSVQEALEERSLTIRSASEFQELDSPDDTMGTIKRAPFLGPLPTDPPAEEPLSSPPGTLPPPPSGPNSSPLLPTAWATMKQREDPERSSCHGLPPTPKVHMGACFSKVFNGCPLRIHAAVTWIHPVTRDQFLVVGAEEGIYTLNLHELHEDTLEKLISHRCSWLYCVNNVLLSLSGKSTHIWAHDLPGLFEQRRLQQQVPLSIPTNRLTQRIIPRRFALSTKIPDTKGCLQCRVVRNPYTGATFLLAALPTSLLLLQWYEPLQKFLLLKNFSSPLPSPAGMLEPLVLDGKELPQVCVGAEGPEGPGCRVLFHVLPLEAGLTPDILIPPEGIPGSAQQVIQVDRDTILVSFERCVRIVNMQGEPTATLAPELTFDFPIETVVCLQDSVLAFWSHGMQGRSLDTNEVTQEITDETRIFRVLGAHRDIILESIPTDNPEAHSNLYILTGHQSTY

[4] = target: Platelet-derived growth factor receptor alpha (Homo sapiens) (UniProt P16234); assay: Inhibition of PDGFRA at 1 uM
[5] = target: T4, Activin receptor type-1B (Homo sapiens) (UniProt P36896); assay: Inhibition of ACVR1B at 1 uM
T4 sequence (whole entry): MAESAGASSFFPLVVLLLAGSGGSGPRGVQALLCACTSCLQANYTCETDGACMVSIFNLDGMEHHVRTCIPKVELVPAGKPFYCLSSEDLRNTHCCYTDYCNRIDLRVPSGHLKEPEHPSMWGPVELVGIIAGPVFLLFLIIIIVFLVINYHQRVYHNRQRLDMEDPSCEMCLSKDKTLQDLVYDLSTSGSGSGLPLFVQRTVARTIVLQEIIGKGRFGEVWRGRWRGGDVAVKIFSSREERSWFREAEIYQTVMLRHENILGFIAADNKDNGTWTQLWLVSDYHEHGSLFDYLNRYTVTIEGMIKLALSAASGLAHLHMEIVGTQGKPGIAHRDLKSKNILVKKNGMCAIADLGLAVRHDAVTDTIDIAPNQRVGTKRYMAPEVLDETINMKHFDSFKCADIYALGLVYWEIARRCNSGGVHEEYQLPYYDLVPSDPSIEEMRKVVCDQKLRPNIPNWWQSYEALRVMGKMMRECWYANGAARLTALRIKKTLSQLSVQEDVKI
Procedure, shortened: (§1)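 Ambit KINOMEscan screen at a single concentration across a 250–400 kinase panel, recorded as percent inhibition. Selectivity was expressed as S(90), the fraction of kinases inhibited >90%.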

[6] = target: RAC-alpha serine/threonine-protein kinase (Homo sapiens) (UniProt P31749); assay: Inhibition of AKT1 at 1 uM; procedure, shortened: as §1
[7] = target: Serine/threonine-protein kinase B-raf (Homo sapiens) (UniProt P15056); assay: Inhibition of BRAF at 1 uM; procedure, shortened: as §1
Serine/threonine-protein kinase B-raf (Homo sapiens), sequence (P15056 whole entry): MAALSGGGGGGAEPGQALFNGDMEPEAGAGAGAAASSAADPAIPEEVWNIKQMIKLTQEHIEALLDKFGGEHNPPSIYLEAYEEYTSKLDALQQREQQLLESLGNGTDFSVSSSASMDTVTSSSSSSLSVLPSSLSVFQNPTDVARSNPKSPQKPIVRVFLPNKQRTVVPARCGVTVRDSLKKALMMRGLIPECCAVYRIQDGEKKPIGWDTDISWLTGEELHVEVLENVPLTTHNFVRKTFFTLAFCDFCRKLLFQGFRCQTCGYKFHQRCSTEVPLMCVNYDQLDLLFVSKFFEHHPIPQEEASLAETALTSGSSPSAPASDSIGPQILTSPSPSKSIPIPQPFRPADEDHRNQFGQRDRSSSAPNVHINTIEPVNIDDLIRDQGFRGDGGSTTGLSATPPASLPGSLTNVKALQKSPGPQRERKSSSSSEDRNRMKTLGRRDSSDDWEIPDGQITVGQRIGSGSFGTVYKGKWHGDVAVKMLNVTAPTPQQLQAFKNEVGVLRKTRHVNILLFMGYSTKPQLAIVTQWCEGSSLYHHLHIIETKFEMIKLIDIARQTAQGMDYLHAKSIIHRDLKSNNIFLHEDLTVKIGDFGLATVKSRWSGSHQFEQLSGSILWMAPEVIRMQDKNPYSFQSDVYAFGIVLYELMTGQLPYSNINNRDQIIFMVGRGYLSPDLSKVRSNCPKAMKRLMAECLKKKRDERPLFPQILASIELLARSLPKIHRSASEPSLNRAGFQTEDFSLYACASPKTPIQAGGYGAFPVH

RAC-alpha serine/threonine-protein kinase (Homo sapiens), sequence (P31749 whole entry): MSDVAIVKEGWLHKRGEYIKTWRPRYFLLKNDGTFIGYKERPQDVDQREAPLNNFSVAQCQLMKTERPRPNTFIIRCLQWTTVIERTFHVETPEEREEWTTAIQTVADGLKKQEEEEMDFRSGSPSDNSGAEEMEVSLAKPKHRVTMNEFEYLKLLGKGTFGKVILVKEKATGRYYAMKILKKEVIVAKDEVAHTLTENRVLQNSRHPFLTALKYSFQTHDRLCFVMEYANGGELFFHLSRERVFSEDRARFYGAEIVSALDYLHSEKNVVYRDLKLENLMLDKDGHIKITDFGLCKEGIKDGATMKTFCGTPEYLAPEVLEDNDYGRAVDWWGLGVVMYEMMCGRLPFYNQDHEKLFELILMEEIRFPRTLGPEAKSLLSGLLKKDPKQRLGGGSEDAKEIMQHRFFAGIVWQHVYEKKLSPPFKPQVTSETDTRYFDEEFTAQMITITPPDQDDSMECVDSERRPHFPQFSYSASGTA
Platelet-derived growth factor receptor alpha (Homo sapiens), sequence (P16234 whole entry): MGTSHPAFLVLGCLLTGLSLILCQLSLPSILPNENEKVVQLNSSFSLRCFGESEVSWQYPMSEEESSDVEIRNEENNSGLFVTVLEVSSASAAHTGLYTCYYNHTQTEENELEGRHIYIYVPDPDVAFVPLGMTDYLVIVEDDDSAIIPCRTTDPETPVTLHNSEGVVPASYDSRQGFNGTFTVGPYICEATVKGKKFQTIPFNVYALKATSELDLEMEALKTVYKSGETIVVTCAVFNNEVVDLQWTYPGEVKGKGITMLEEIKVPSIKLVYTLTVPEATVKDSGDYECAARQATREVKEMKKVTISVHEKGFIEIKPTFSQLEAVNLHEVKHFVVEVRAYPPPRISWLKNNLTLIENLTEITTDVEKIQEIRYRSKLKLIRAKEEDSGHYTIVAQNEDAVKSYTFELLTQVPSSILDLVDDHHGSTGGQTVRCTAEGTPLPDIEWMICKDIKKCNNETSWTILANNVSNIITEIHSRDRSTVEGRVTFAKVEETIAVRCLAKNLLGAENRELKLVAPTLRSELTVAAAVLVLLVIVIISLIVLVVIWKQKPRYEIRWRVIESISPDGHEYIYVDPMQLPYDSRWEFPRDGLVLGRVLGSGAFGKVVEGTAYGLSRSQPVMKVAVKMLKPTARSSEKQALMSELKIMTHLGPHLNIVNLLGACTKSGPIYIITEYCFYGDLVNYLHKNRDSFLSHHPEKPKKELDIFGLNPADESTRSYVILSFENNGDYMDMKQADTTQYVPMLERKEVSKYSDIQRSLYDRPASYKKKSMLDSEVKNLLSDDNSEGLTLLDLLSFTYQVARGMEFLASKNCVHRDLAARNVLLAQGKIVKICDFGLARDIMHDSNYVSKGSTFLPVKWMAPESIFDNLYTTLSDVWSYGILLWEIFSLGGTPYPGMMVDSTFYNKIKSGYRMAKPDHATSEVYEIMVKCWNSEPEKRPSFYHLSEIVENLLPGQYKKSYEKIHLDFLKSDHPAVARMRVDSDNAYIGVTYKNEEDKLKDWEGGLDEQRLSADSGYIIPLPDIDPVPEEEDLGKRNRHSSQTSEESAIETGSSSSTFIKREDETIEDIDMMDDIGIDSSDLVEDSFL

`CN1CCN(c2ccc(-c3cnc4c(c3)N(Cc3cc(F)ccc3F)CCN4)cn2)CC1` was tested, and the inhibition [1] was under 50%, the inhibition [2] was under 50% and the inhibition [3] was 70%. For the same compound, the inhibition [4] was under 50%, the inhibition [5] was under 50% and the inhibition [6] was under 50%. It also gave an inhibition [7] of under 50%.

`O=C(c1ccc(-c2cnc3c(c2)N(Cc2cc(Cl)ccc2C(F)(F)F)CCN3)cc1)N1CCC(N2CCCC2)CC1` showed an inhibition [4] of under 50%, an inhibition [5] of under 50% and an inhibition [6] of under 50%. It also gave an inhibition [7] of under 50%.

`O=C(c1ccc(-c2cnc3c(c2)N(Cc2cc(Cl)ccc2C(F)(F)F)CCN3)cc1)N1CCCCC1` showed an inhibition [4] of under 50%, an inhibition [5] of under 50% and an inhibition [6] of under 50%. For the same compound, the inhibition [7] was under 50%.

Work on `CN1CCN(c2ccc(-c3cnc4c(c3)N(Cc3c(F)ccc(F)c3Cl)CCN4)cn2)CC1` yielded an inhibition [1] of under 50%, an inhibition [2] of under 50% and an inhibition [3] of 92%. The inhibition [4] was under 50%, the inhibition [5] was under 50% and the inhibition [6] was under 50%. It also gave an inhibition [7] of under 50%.

`COC1CCN(C(=O)c2ccc(-c3cnc4c(c3)N(Cc3cc(Cl)ccc3C(F)(F)F)CCN4)cc2)CC1` showed an inhibition [4] of under 50%, an inhibition [5] of under 50% and an inhibition [6] of under 50%. The inhibition [7] was under 50%.

For `O=C(O)c1ccc(-c2cnc3c(c2)N(Cc2cc(Cl)ccc2C(F)(F)F)CCN3)cc1`, the inhibition [4] was under 50%, the inhibition [5] was under 50% and the inhibition [6] was under 50%. For the same compound, the inhibition [7] was under 50%.

`CC(=O)N1CCN(c2cc(-c3cnc4c(c3)N(Cc3cc(Cl)ccc3C(F)(F)F)CCN4)ccn2)CC1` was tested, and the inhibition [1] was under 50%, the inhibition [2] was under 50% and the inhibition [3] was under 50%. The inhibition [4] was under 50%, the inhibition [5] was under 50% and the inhibition [6] was under 50%. For the same compound, the inhibition [7] was under 50%.

`FC(F)(F)c1ccc(Cl)cc1CN1CCNc2ncc(-c3ccnc(N4CCNCC4)c3)cc21` showed an inhibition [1] of under 50%, an inhibition [2] of under 50% and an inhibition [3] of 70%. The inhibition [4] was under 50%, the inhibition [5] was under 50% and the inhibition [6] was under 50%. The inhibition [7] was under 50%.

Work on `CN1CCN(c2ccc(-c3cnc4c(c3)N(Cc3cc(Cl)ccc3C(F)(F)F)CCN4)cn2)CC1` yielded an inhibition [1] of under 50%, an inhibition [2] of under 50% and an inhibition [3] of under 50%. For the same compound, the inhibition [4] was under 50%, the inhibition [5] was under 50% and the inhibition [6] was under 50%. For the same compound, the inhibition [7] was under 50%.

With `CN1CCN(c2ccc(-c3cnc4c(c3)N(Cc3cc(Cl)ccc3Cl)CCN4)cn2)CC1` the inhibition [1] was under 50%, the inhibition [2] was under 50% and the inhibition [3] was under 50%. For the same compound, the inhibition [4] was under 50%, the inhibition [5] was under 50% and the inhibition [6] was under 50%. It also gave an inhibition [7] of under 50%.
